A word on the MIC90: it is an inhibitory concentration at the 90% level, which refers to growth in some studies and to a panel of isolates in others. A higher MIC90 goes with weaker potency.

Drawing on ChEMBL document CHEMBL3808330, “Peroxide Natural Products from Plakortis zyggompha and the Sponge Association Plakortis halichondrioides-Xestospongia deweerdtae: Antifungal Activity against Cryptococcus gattii” (J Nat Prod, 2016), this text covers MIC90 and Stability for nine compounds.

Molecules are shown by their SMILES. Values after ≈ are worked out from the molar mass of the structure shown.

Data set [1] has as its system Cryptococcus gattii species complex. Description: Antifungal activity against Cryptococcus gattii after 48 hrs by microbroth dilution method. Type of data set: functional, Cryptococcus bacillisporus. The method, boiled down:
(§1)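 Microbroth dilution per CLSI protocol in antibiotic medium 3; growth read as optical density at 590 nm in microplate wells; MIC90 reported. C. albicans ATCC 14503; C. krusei patient isolate from UC Davis clinical microbiology; C. gattii and C. grubii strains gifted from UC Davis.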
A general note: In broth dilution the organism is exposed to a series of concentrations in liquid medium.

The next data set deals with Pichia kudriavzevii. As to the kind of experiment: Antifungal activity against fluconazole-resistant Candida krusei after 48 hrs by microbroth dilution method. Type of data set: functional. The method, boiled down:
as §1

A further data set relates to Cryptococcus neoformans. As to the kind of experiment: Antifungal activity against Cryptococcus grubii after 48 hrs by microbroth dilution method. Type of data set: functional. An outline of the steps:
as §1

In another data set the test system is Candida albicans. Description: Antifungal activity against Candida albicans ATCC 14503 after 48 hrs by microbroth dilution method. Type of data set: functional. The settings on record: ATCC 14503, 48 h. An outline of the steps:
as §1

Data set [2] can be described thus: Drug degradation in presence of 3-tert-butyl-4-hydroxy-5-methylphenyl sulfide at -20 degC after 48 hrs by 1H-NMR spectroscopic method. Type of data set: physicochemical.
A short description of data set [3]: Stability assessed as drug degradation under ambient conditions by 1H-NMR spectroscopic method. Type of data set: physicochemical.
The nature of data set [4]: Drug degradation in presence of 3-tert-butyl-4-hydroxy-5-methylphenyl sulfide at -20 degC after 12 hrs by 1H-NMR spectroscopic method. Format: physicochemical.

As to `CCCCCC[C@]1(CC)C[C@H](CC)[C@H](CC(=O)O)OO1`, the MIC90 in data set [1] was 9.6 µM (≈ 2.75 µg/mL); against Pichia kudriavzevii, 4.3 µM (≈ 1.23 µg/mL); with Cryptococcus neoformans it was 6 µM (≈ 1.72 µg/mL); against Candida albicans it was 22 µM (≈ 6.3 µg/mL).

For `CCCCC[C@]1(CC)C[C@H](CC)[C@H](CC(=O)O)OO1`, the MIC90 came to 36 µM (≈ 9.81 µg/mL) in data set [1], 10 µM (≈ 2.72 µg/mL) against Pichia kudriavzevii, 26 µM (≈ 7.08 µg/mL) against Cryptococcus neoformans and 27 µM (≈ 7.35 µg/mL) in the data set with Candida albicans.

In the case of `CC(=C\Cc1ccccc1)/C=C(\C)C[C@@H](C)C[C@@]1(C)C[C@@](C)(CC(=O)O)OO1`, the MIC90 (in data set [1]; against Candida albicans) was more than 100 µM each time. Moreover, the Stability result in data set [2] is “Unstable”; in data set [3], “Unstable”; in data set [4], “Stable”.

On to `C/C(=C\C=C\Cc1ccccc1)C[C@@H](C)C[C@@]1(C)C[C@@](C)(/C=C/C(=O)O)OO1`, for which the MIC90 (in data set [1]; against Candida albicans) was more than 100 µM each time. Also, the Stability entry is reported as “Unstable” in data set [2], “Unstable” in data set [3] and “Stable” in data set [4].

Consider `CC(=C\Cc1ccccc1)/C=C(\C)C[C@@H](C)C[C@@]1(C)C[C@@](C)(/C=C/C(=O)O)OO1`, for which the MIC90 (in data set [1]; with Candida albicans) was more than 100 µM in each case. For the same compound, the Stability entry is “Unstable” in data set [2], “Unstable” in data set [3] and “Stable” in data set [4].

Take `CCCCCC[C@]1(CC)C[C@H](CC)[C@H](CC(=O)OC)OO1`: the MIC90 (in data set [1]; in the data set with Candida albicans) was more than 100 µM throughout.

On to `CCCCC[C@]1(CC)C[C@H](CC)[C@H](CC(=O)OC)OO1`, for which the MIC90 (in data set [1]; with Candida albicans) was more than 100 µM in each case.

Regarding `C[C@H](CCCCCCCCCc1ccccc1)C[C@]1(C)C[C@H](C)[C@H](CC(=O)O)OO1`, the MIC90 in data set [1] was found to be 2.4 µM (≈ 1 µg/mL); in the data set on Pichia kudriavzevii, 2.7 µM (≈ 1.13 µg/mL); with Cryptococcus neoformans it was 3.4 µM (≈ 1.42 µg/mL); in the data set on Candida albicans, 13 µM (≈ 5.44 µg/mL).

For `CCCCC[C@]1(CC)C[C@H](CC)[C@@H]([C@H](O)C(=O)O)O1`, the MIC90 (in data set [1]; in the data set with Candida albicans) was more than 100 µM each time.
